From ChEMBL document CHEMBL4616713, “Discovery of Novel Nonpeptidic PAR2 Ligands” (ACS Med Chem Lett, 2020)
Non-standard residues stand in square brackets, D forms with d. Residues, ends and D or L forms follow the SMILES beside them. *: point of attachment. Orn = NCCC[C@H](N)C(=O)O; 2Furoyl = O=C(c1ccco1)*

Key:
[1] = biological target: T1, Proteinase-activated receptor 2 (Homo sapiens, UniProt P55085); assay: Agonist activity at human PAR2 expressed in HEK293T cells assessed as induction of Galphaq-stimulated IP1 formation incubated for 2 hrs by FRET assay; format: functional, cell-based, HEK-293T
T1 sequence (P55085 whole entry): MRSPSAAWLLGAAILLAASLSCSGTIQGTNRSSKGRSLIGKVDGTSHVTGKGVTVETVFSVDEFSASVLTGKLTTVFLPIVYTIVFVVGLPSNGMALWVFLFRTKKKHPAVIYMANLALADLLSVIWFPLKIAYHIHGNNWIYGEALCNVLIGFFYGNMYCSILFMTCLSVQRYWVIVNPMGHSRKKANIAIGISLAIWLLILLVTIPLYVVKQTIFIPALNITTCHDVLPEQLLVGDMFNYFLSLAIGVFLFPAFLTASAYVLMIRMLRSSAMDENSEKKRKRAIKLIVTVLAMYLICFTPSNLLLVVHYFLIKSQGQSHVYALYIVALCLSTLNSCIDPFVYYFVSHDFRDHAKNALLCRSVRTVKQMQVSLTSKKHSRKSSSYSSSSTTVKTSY
Procedure, shortened: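 Gq activation via PAR2 in HEK293 cells, read as IP1 accumulation by FRET (IP-One). For curves without a plateau, the value given is efficacy at 30 μM. Data are mean ± SEM of at least three independent experiments, each performed in duplicate.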

[2] = biological target: T1, Proteinase-activated receptor 2; assay: Agonist activity at PK1-tagged PAR2 (unknown origin) expressed in HEK293 cells assessed as induction of beta-arrestin recruitment incubated for 90 mins by Pathhunter chemiluminescent assay; format: cell-based
Procedure, shortened: (§1)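 PathHunter enzyme-complementation read-out of β-arrestin-2 recruitment to PAR2 in HEK293 cells. Efficacy is expressed relative to reference 2f-LIGRLO-NH2. Data are mean ± SEM of at least three independent experiments run in duplicate.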

[3] = Metabolic stability in Sprague-Dawley rat liver microsomes assessed as CYP450-mediated drug degradation at 20 uM measured up to 60 mins in presence of NADPH by LC-MS analysis; details: 1 h
[4] = Stability in rat plasma assessed as drug degradation after 1 hr by LC-MS analysis; format: ADME, cell-free
Procedure, shortened: (§2)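 Ligand was incubated in rat plasma and sampled at set time points up to 4 h. Samples were analysed by LC–MS. Standard-corrected peak areas are expressed as % of t = 0 min, mean ± SEM (n ≥ 3).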

[5] = biological target: T1, Proteinase-activated receptor 2; assay: Agonist activity at PK1-tagged PAR2 (unknown origin) expressed in HEK293 cells assessed as induction of beta-arrestin recruitment incubated for 90 mins by Pathhunter chemiluminescent assay relative to 2f-LIGRLO-NH2; format: cell-based; details: 1.5 h; procedure, shortened: as §1
[6] = Stability in rat plasma measured up to 4 hrs by LC-MS analysis; format: ADME, cell-free; procedure, shortened: as §2
[7] = biological target: T1, Proteinase-activated receptor 2; assay: Agonist activity at PK1-tagged PAR2 (unknown origin) expressed in HEK293 cells assessed as induction of beta-arrestin recruitment at 30 uM incubated for 90 mins by Pathhunter chemiluminescent assay relative to 2f-LIGRLO-NH2; format: cell-based; details: 1.5 h; procedure, shortened: as §1

EC50 ([1]; read-out: EC50) [nM] | EC50 ([2]; read-out: EC50) [nM] | Stability [3] | Stability [4] | EC50 ([1]; hek-293t) | EC50 ([2]; hek293) | Emax [5] [%] | Stability [6] | Emax at 30 µM [7] [%] | Structure (SMILES)
150 | 430 | Stable | Unstable |  |  |  |  |  | CC[C@H](C)[C@H](NC(=O)[C@H](CC(C)C)NC(=O)c1ccco1)C(=O)NCC(=O)N[C@@H](CCCN=C(N)N)C(=O)N[C@@H](CC(C)C)C(=O)N[C@@H](CCCN)C(N)=O (2Furoyl-LIGRL[Orn]-NH2)
 |  |  |  |  |  | 100 |  |  | CC[C@H](C)[C@H](NC(=O)[C@H](CC(C)C)NC(=O)c1ccco1)C(=O)NCC(=O)N[C@@H](CCCNC(=N)N)C(=O)N[C@@H](CC(C)C)C(=O)N[C@@H](CCCN)C(N)=O (2Furoyl-LIGRL[Orn]-NH2)
590 | 6000 | Stable |  |  |  | 65 | Stable |  | NC(=O)Cc1ccccc1CNC(=O)[C@H](CC1CCCCC1)NC(=O)c1ccno1

Continued, molecule first:

Structure (SMILES) | EC50 ([1]; read-out: EC50) [nM] | EC50 ([2]; read-out: EC50) [nM] | Stability [3] | Stability [4] | EC50 ([1]; hek-293t) | EC50 ([2]; hek293) | Emax [5] [%] | Stability [6] | Emax at 30 µM [7] [%]
NC(=O)Cc1ccccc1CNC(=O)Cc1ccccc1CNC(=O)c1ccno1 |  |  |  |  | Not Active | Not Active |  |  | 
Cc1cc(C(=O)N[C@@H](CC2CCCCC2)C(=O)NCc2ccccc2CC(N)=O)on1 | 640 | 8900 | Stable |  |  |  | 95 | Stable | 
NC(=O)Cc1ccccc1CNC(=O)[C@H](Cc1ccccc1)NC(=O)c1ccno1 | 1900 |  |  |  |  |  |  |  | 32
